Source: ChEMBL document CHEMBL1129236, “Synthesis and structure-activity relationships of phenylenebis(methylene)-linked bis-tetraazamacrocycles that inhibit human immunodeficiency virus replication. 2. Effect of heteroaromatic linkers on the activity of bicyclams” (J Med Chem, 1996)

How the values were obtained:
MT4 = assay: Concentration required to reduce the viability of mock infected cells by 50%; type: functional; conditions: Homo sapiens
Method in brief: (§1)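 MT-4 cells were infected with HIV-1 (III_B) or HIV-2 (ROD) at MOI 0.01 (100 CCID₅₀), or mock-infected, run in parallel. Cells were exposed to various compound concentrations and grown 5 days, then viable cells were counted by MTT colorimetry. EC₅₀ protects 50% of infected cells from cytopathicity; CC₅₀ cuts mock-infected viability by 50%. Values are averages of several experiments.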

[1] = system: Human immunodeficiency virus 1; assay: Effective concentration against HIV-1(IIIB) replication in MT-4 cells; type: functional, organism-based; conditions: Human immunodeficiency virus 1, MT4; method in brief: as §1
[2] = system: Human immunodeficiency virus 2; assay: Effective concentration against HIV-2(ROD) replication in MT-4 cells; type: functional, organism-based; conditions: Human immunodeficiency virus 2, MT4; method in brief: as §1
[3] = pKa was reported; type: physicochemical
Method in brief: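 Potentiometric titration: a 0.1 mM aqueous solution with 4 equiv HClO₄ at 25 °C, I = 0.1 M (NaClO₄), was titrated with 0.1 M NaOH. The electrode was calibrated with pH 4.00 and 7.00 buffers. UV spectra (400–200 nm, 1 cm path) were also taken at 0.17 mM across pH 1–7, with pH set by HClO₄ in 0.1 M NaClO₄.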

EC50 [1] [nM]	EC50 [2] [nM]	pKa [3]	SMILES	CC50 (MT4) [nM]
16400	16400	–	c1cc(CN2CCCNCCNCCCNCC2)cc(CN2CCCNCCNCCCNCC2)n1	17000
39.8	20	–	c1ccc(-c2cc(CN3CCCNCCNCCCNCC3)cc(CN3CCCNCCNCCCNCC3)n2)cc1	> 203000
26.1	17.4	–	c1ncc(CN2CCCNCCNCCCNCC2)nc1CN1CCCNCCNCCCNCC1	> 203000
908	2190	–	c1cc(CN2CCCNCCNCCCNCC2)ncc1CN1CCCNCCNCCCNCC1	18000
139000	106000	–	c1nc(CN2CCCNCCNCCCNCC2)cnc1CN1CCCNCCNCCCNCC1	> 203000
24.5	65.4	–	c1cc(CN2CCCNCCNCCCNCC2)nc(CN2CCCNCCNCCCNCC2)c1	> 409000
31.6	71	–	c1ncc(CN2CCCNCCNCCCNCC2)cc1CN1CCCNCCNCCCNCC1	> 395000
–	–	–	c1cc(CN2CCCNCCNCCCNCC2)cc(CN2CCCNCCNCCCNCC2)c1	> 421000
> 200000	> 200000	–	O=C(O)c1cc(CN2CCCNCCNCCCNCC2)ccc1CN1CCCNCCNCCCNCC1	> 200000
–	–	< 3	c1ccc(C2CCNCCNCCCNCCN2)nc1 (centres undefined)	–
> 203000	> 203000	–	O=C(O)c1cc(CN2CCCNCCNCCCNCC2)cc(CN2CCCNCCNCCCNCC2)c1	> 200000
3770	4270	–	c1ccc2c(CN3CCCNCCNCCCNCC3)cc(CN3CCCNCCNCCCNCC3)nc2c1	> 419000
682	590	–	COC(=O)c1cc(CN2CCCNCCNCCCNCC2)ccc1CN1CCCNCCNCCCNCC1	> 198000
–	–	–	c1ccc(-c2cc(CN3CCCNCCNCCCNCC3)cc(CN3CCCNCCNCCCNCC3)c2)cc1	> 198000
46.8	39	–	Nc1cc(CN2CCCNCCNCCCNCC2)cc(CN2CCCNCCNCCCNCC2)c1	> 194000
157	78.6	–	c1ccc2c(CN3CCCNCCNCCCNCC3)cc(CN3CCCNCCNCCCNCC3)cc2c1	207000
–	–	5.32	c1ccc(CCC2CNCCNCCCNCCNC2)nc1	–
–	–	3.6	Oc1cccnc1C1CCNCCNCCCNCCN1 (centres undefined)	–
187	93.4	–	Nc1cc(CN2CCCNCCNCCCNCC2)ccc1CN1CCCNCCNCCCNCC1	> 179000
–	5.9	–	c1cc(CN2CCCNCCNCCCNCC2)ccc1CN1CCCNCCNCCCNCC1 [PLERIXAFOR]	> 421000
